Assay results: paper PMC4979564 (JCI insight, 2016)

Tests used:
recombinant bovine eNOS = recombinant bovine eNOS (Bos taurus, UniProt P29473); test: Radioisotopic eNOS activity assay; assay type: biochemical; conditions: recombinant eNOS enzyme
How it was run: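 Recombinant bovine eNOS was incubated with test compound. Activity was taken as the rate of conversion of [3H]L-arginine to [3H]L-citrulline, using a radioisotopic NOS assay kit per supplier's instructions. L-NNA (100 μM) served as positive control. One-way ANOVA with Dunnett's test.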

iNOS = iNOS (Mus musculus, UniProt P29477); assay type: cell-based; conditions: for concentration range of concentration-dependent inhibition of iNOS activity: extracts of RAW 264.7 macrophages treated with LPS + γ-interferon
How it was run: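 RAW 264.7 mouse macrophages (100,000 cells/well) primed 24 h with LPS (50 ng/ml) plus γ-interferon (10 ng/ml) to induce iNOS. Test compound was then added for 1 h. Activity was read with a fluorimetric cell-associated NOS detection kit per supplier's protocol. Diphenylene iodonium (1 mM) served as positive control. One-way ANOVA with Dunnett's test against LPS+γ-interferon control.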

CB1R [1] = biological target: T1, CB1R (Mus musculus, UniProt P47746); test: [35S]GTPγS-binding assay; assay type: biochemical; conditions: no agonist
T1 sequence (P47746 whole entry): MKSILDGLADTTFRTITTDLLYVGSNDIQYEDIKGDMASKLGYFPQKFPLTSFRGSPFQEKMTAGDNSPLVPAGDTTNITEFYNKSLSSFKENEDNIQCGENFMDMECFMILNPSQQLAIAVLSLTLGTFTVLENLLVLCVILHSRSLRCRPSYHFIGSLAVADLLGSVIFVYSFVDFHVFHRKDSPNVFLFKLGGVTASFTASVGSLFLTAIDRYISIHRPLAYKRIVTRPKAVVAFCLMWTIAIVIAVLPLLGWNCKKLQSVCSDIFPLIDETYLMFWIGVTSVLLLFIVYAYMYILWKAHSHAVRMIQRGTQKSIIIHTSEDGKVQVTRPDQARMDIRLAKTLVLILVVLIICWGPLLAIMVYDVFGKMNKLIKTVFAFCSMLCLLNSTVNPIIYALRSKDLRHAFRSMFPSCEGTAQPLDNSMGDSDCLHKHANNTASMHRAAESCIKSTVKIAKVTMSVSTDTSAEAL

CB1R [2] = biological target: T1, CB1R; test: Brain CB1R occupancy by CB1R PET; assay type: in vivo; conditions: acute or chronic treatment, 3–30 mg/kg
hERG = hERG (Homo sapiens, UniProt Q12809); test: hERG K+ current inhibition; assay type: biochemical; conditions: read-out: IC50 for inhibition of the K+ current mediated by hERG; in vitro
Sequence of hERG (Q12809 whole entry): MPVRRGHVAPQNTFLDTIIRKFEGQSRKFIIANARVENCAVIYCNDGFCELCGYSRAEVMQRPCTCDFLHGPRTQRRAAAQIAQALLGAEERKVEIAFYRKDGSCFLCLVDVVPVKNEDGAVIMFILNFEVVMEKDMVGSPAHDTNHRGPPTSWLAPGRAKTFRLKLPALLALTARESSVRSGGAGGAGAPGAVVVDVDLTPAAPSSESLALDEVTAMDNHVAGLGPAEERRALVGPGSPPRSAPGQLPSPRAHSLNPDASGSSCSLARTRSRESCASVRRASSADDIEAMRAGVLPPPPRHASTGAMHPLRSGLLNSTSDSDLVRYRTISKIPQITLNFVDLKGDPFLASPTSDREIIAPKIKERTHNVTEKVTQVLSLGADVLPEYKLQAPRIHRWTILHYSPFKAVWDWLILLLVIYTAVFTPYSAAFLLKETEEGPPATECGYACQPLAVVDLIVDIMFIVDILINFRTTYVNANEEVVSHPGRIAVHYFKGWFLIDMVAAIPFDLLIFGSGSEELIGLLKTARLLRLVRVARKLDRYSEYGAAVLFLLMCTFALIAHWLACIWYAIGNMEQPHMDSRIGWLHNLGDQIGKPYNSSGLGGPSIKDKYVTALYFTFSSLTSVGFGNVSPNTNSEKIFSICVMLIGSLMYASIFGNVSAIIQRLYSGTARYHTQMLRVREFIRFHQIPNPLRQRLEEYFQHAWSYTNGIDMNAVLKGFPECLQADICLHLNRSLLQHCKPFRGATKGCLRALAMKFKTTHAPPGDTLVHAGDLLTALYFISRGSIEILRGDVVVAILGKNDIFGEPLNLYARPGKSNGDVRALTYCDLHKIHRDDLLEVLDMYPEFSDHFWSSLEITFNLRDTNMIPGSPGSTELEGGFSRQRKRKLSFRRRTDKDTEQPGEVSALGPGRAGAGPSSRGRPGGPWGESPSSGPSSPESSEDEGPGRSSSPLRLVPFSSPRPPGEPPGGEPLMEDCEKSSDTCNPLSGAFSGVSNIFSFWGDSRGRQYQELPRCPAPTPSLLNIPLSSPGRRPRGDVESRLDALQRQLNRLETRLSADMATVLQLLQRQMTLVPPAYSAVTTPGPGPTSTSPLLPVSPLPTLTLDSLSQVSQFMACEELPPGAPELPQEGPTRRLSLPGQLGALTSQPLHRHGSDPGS

[3] = system: CCl4-induced liver fibrosis; test: CCl4-induced liver fibrosis; assay type: in vivo, mouse; conditions: 3 mg/kg/d for 4 weeks with CCl4 twice weekly
[4] = 2-strain Ames test for in vitro genotoxicity; conditions: up to 125 μg/ml
κ opioid receptor = test: Safety screen; assay type: binding; conditions: 1 μM
CB1R [5] = biological target: T1, CB1R; test: Upper GI motility assay; assay type: in vivo
Pharmacokinetics in mice = assay type: in vivo, mouse; conditions: oral
[6] = system: BDL-induced liver fibrosis; test: Bile duct ligation; assay type: in vivo, mouse; conditions: for progression of established BDL-induced liver fibrosis: treatment started on day 6 after BDL; for gene expression of fibrosis markers collagen-1, Tgfβ1, αSma, Timp1: wild-type mice with BDL
[7] = Liver microsomal stability assay; assay type: in vitro ADME; conditions: mouse, rat, or human liver microsomes, 1 hour at 37°C
CB1R [8] = biological target: CB1R (Homo sapiens, UniProt P21554); test: Safety screen; assay type: binding; conditions: 1 μM
Sequence of CB1R (Homo sapiens, UniProt P21554) (P21554 whole entry): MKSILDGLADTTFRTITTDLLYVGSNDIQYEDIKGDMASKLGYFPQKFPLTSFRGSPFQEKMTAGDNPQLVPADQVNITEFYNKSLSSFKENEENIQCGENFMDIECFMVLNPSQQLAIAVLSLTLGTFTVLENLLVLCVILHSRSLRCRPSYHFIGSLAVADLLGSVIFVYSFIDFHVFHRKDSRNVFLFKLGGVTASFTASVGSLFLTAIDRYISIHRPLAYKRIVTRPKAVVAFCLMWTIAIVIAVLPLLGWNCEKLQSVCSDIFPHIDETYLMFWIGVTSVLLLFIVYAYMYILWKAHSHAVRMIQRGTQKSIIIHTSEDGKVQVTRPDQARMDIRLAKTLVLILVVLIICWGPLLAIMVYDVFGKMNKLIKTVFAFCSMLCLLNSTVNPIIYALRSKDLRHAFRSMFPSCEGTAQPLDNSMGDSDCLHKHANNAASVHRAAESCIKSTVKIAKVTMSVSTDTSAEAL

[9] = Pharmacokinetics in Sprague-Dawley rats; assay type: in vivo, rat
[10] = Tissue distribution by LC-MS/MS after oral dosing; assay type: in vivo, mouse
anxiety-like behavior = test: Elevated plus-maze test; assay type: in vivo, mouse
[11] = Plasma ALT and AST after 28-day chronic oral administration; assay type: in vivo, mouse; conditions: for plasma ALT / plasma AST: 28-day chronic oral
How it was run: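 Mice received test compound by daily oral gavage. Blood was collected at sacrifice, and serum ALT and AST were measured on an automated clinical chemistry analyzer.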

Caco-2 = Caco-2 permeability assay; assay type: in vitro ADME
CB2R = conditions: binding, CHO-K1 membranes

## CC(=N)N [acetamidine]
Recombinant bovine eNOS
  effect on eNOS activity: unaffected
iNOS
  concentration range of concentration-dependent inhibition of iNOS activity: 1 to 10 µM

## C/C(N)=N\C(=N/S(=O)(=O)c1ccc(C(F)(F)F)cc1)N1C[C@H](c2ccccc2)C(c2ccc(Cl)cc2)=N1 [MRI-1867]
Recombinant bovine eNOS
  effect on eNOS activity: unaffected
CB1R [1]
  GTPγS binding in the absence of an agonist (inverse agonism): concentration-dependent decreases in GTPγS binding
CB1R [2]
  displacement of a CB1R PET ligand in brain: failed to cause significant displacement
hERG
  IC50: 5.1 µM
[3]
  CCl4-induced fibrosis (Sirius red, Hyp content, fibrogenic gene expression, iNOS protein): attenuated significantly more
[4]
  Ames test genotoxicity: negative
κ opioid receptor
  displacement at κ opioid receptor: 61%
CB1R [5]; 10 mg/kg agonist
  reversal of inhibition of upper GI motility caused by CB1R agonist arachidonoyl 2-chloroethylamide: dose-dependently reversed
CB1R [5]; oral doses of 3–10 mg/kg, control mice, no effect in CBr1−/− mice
  upper GI motility (inverse agonism): significantly increased upper GI motility
Pharmacokinetics in mice
  Plasma t1/2: ~ 4 hours
[6]; 3 mg/kg/d oral
  BDL-induced increase in hepatic iNOS gene expression: completely prevented
  BDL-induced increase in hepatic iNOS protein (immunostaining): completely prevented
  BDL-induced increase in iNOS function (hepatic iNOS enzyme activity, protein nitrosylation): completely prevented
  macrophage infiltration, hepatocyte apoptosis and elevated Ccl2 after BDL: more effectively suppressed
  progression of established BDL-induced liver fibrosis: completely arrest the progression
  gene expression of fibrosis markers collagen-1, Tgfβ1, αSma, Timp1: significantly reduced
[6]; cnr1−/− mice, 3 mg/kg/d oral
  BDL-induced fibrosis in cnr1−/− mice: further attenuated
[6]; wild-type mice, 3 mg/kg/d oral
  BDL-induced ductular proliferation: attenuated significantly more effectively
[7]
  compound remaining unmetabolized: 46%–62%
CB1R [8]
  displacement at CB1R: 93%
[9]; AUC oral gavage versus intravenous, 3 mg/kg, Sprague-Dawley rats
  oral bioavailability: 81%
[9]; oral, rats
  Plasma t1/2: ~ 4 hours
[10]; 10 times higher dose (30 mg/kg), acute or chronic oral, 1 hour after dose
  unbound drug concentrations in the brain: 0.9 to 1.2 nM
[10]; acute or 28-day chronic oral administration, 3 mg/kg
  brain/plasma Cmax ratio: ~ 3%
[10]; acute or chronic oral dosing, 3 mg/kg, 1 hour after dose
  brain concentration of unbound drug: 0.2 to 0.3 nM
[10]; mdr1α−/− mice
  brain penetrance and brain CB1R occupancy in mdr1α−/− mice: marked increase
[10]; oral dosing
  accumulation in the liver: accumulated highly in the liver
anxiety-like behavior; doses up to 30 mg/kg
  anxiety-like behavior in the elevated plus maze: did not induce anxiety-like behavior
iNOS
  concentration range of concentration-dependent inhibition of iNOS activity: 1 to 10 µM
[11]; 28-day chronic oral doses of 3 or 30 mg/kg
  hepatotoxicity: no hepatotoxicity
[11]; 3 mg/kg
  plasma ALT: 31.8 ± 4.8 U/l
  plasma AST: 44.0 ± 6.1 U/l
[11]; 30 mg/kg
  plasma ALT: 26.2 ± 3.4 U/l
  plasma AST: 36.2 ± 1.2 U/l
Caco-2
  efflux ratio: 2.5
CB2R
  selectivity for CB1R over CB2R: > 500 fold

## CC(=N)NCc1cccc(CN)c1 [1400W, reference compound]
[6]; 10 mg/kg daily
  progression of established BDL-induced liver fibrosis: attenuated fibrosis to the same extent as rimonabant

## Cc1c(C(=O)NN2CCCCC2)nn(-c2ccc(Cl)cc2Cl)c1-c1ccc(Cl)cc1 [rimonabant, reference compound]
Recombinant bovine eNOS
  effect on eNOS activity: Lack of effect
[6]; 3 mg/kg/d oral
  BDL-induced increase in hepatic iNOS gene expression: only partially reduced
  BDL-induced increase in hepatic iNOS protein (immunostaining): did not affect
  BDL-induced increase in iNOS function (hepatic iNOS enzyme activity, protein nitrosylation): no significant effect
  gene expression of fibrosis markers collagen-1, Tgfβ1, αSma, Timp1: significantly reduced
anxiety-like behavior; 3 mg/kg
  anxiety-like behavior in the elevated plus maze: caused pronounced anxiety
iNOS; up to 100 μM
  inhibition of iNOS activity: did not inhibit iNOS
